Where “and” joins values, the source holds several entries; their conditions need not be identical. Equal values may be shown once.
Columns and labels:
Type in all cases: toxicity, cell-based
[1] = tested on: Fibroblast; test: Multiplex assay against human fibroblast
Method in brief: (§1)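 Phenotypes for tubulin, mitochondrial mass and membrane permeability are expressed as per cents of healthy-nucleus cells. Cells were stained live at seeding with Hoechst33342, BioTracker Green Microtubule Cytoskeleton Dye, MitoTracker Red and Annexin V Alexa Fluor 680, then imaged after compound addition on a CQ1 microscope at 37°C and 5% CO2. Machine-learning gating in CellPathfinder separated Hoechst high-intensity objects from normal cells, divided normal cells by nuclear state (healthy, pyknosed, fragmented) and divided pyknosed cells into mitotic or apoptotic.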

[2] = tested on: HEK-293T; test: Multiplex assay against HEK293T; settings: human; method in brief: as §1
[3] = tested on: U2OS; test: Multiplex assay against U2OS; settings: human; method in brief: as §1
[4] = 12 h, 1 µM, compound concentration 1 uM
[5] = 12 h, 10 µM, compound concentration 10 uM
[6] = 24 h, 1 µM, compound concentration 1 uM
[7] = 24 h, 10 µM, compound concentration 10 uM
[8] = 48 h, 1 µM, compound concentration 1 uM
[9] = 48 h, 10 µM, compound concentration 10 uM

CN(C)Cc1cccc(NC(=C2C(=O)Nc3cc(C(=O)N(C)C)ccc32)c2ccccc2)c1
Population Fragmented Nuclei (%) [1, 4]: 12.28% and 5.26%
Population Healthy Nuclei (%) [1, 4]: 63.16% and 78.47%
Population Hoechst High Intensity Objects (%) [1, 4]: 0%
Population Membrane Permeable-Phenotype (%) [1, 4]: 4.17% and 9.15%
Population Mitochondria Different-Phenotype (%) [1, 4]: 12.5% and 7.93%
Population Mitotic Cells (%) [1, 4]: 91.07% and 67.65%
Population Normal (%) [1, 4]: 100%
Population Pyknosed Nuclei (%) [1, 4]: 24.56% and 16.27%
Population Tubulin-Different-Phenotype (%) [1, 4]: 20.14% and 25%
Total Cell Count [1, 4]: 228 and 209
Population Apoptotic (%) [1, 5]: 15.09% and 31.43%
Population Fragmented Nuclei (%) [1, 5]: 12.72% and 8.65%
Population Healthy Nuclei (%) [1, 5]: 64.04% and 80.13%
Population Hoechst High Intensity Objects (%) [1, 5]: 0%
Population Membrane Permeable-Phenotype (%) [1, 5]: 8.22% and 6.4%
Population Mitochondria Different-Phenotype (%) [1, 5]: 23.97% and 16.8%
Population Mitotic Cells (%) [1, 5]: 84.91% and 68.57%
Population Normal (%) [1, 5]: 100%
Population Pyknosed Nuclei (%) [1, 5]: 23.25% and 11.22%
Population Tubulin-Different-Phenotype (%) [1, 5]: 54.79% and 75.6%
Total Cell Count [1, 5]: 228 and 312
Population Fragmented Nuclei (%) [1, 6]: 10.42% and 4.72%
Population Healthy Nuclei (%) [1, 6]: 77.5% and 83.96%
Population Hoechst High Intensity Objects (%) [1, 6]: 0%
Population Membrane Permeable-Phenotype (%) [1, 6]: 1.08% and 2.81%
Population Mitochondria Different-Phenotype (%) [1, 6]: 4.84% and 10.11%
Population Mitotic Cells (%) [1, 6]: 93.1% and 75%
Population Normal (%) [1, 6]: 100%
Population Pyknosed Nuclei (%) [1, 6]: 12.08% and 11.32%
Population Tubulin-Different-Phenotype (%) [1, 6]: 11.29% and 23.03%
Total Cell Count [1, 6]: 240 and 212
Population Apoptotic (%) [1, 7]: 13.33% and 25%
Population Healthy Nuclei (%) [1, 7]: 66.94% and 85.67%
Population Hoechst High Intensity Objects (%) [1, 7]: 0%
Population Membrane Permeable-Phenotype (%) [1, 7]: 8.43% and 2.18%
Population Mitochondria Different-Phenotype (%) [1, 7]: 24.7% and 21.82%
Population Mitotic Cells (%) [1, 7]: 86.67% and 75%
Population Normal (%) [1, 7]: 100%
Population Pyknosed Nuclei (%) [1, 7]: 18.15% and 9.97%
Population Tubulin-Different-Phenotype (%) [1, 7]: 63.25% and 79.64%
Total Cell Count [1, 7]: 248 and 321
Population Apoptotic (%) [1, 8]: 26.67% and 31.25%
Population Fragmented Nuclei (%) [1, 8]: 11.31% and 7.86%
Population Healthy Nuclei (%) [1, 8]: 83.21% and 85.15%
Population Hoechst High Intensity Objects (%) [1, 8]: 0%
Population Membrane Permeable-Phenotype (%) [1, 8]: 0.88% and 7.18%
Population Mitotic Cells (%) [1, 8]: 73.33% and 68.75%
Population Normal (%) [1, 8]: 100%
Population Pyknosed Nuclei (%) [1, 8]: 5.47% and 6.99%
Population Tubulin-Different-Phenotype (%) [1, 8]: 7.46% and 16.92%
Total Cell Count [1, 8]: 274 and 229
Population Apoptotic (%) [1, 9]: 33.33% and 64.71%
Population Fragmented Nuclei (%) [1, 9]: 14.48% and 6.69%
Population Healthy Nuclei (%) [1, 9]: 77.44% and 87.9%
Population Hoechst High Intensity Objects (%) [1, 9]: 0%
Population Membrane Permeable-Phenotype (%) [1, 9]: 1.3% and 2.9%
Population Mitochondria Different-Phenotype (%) [1, 9]: 11.3% and 9.42%
Population Mitotic Cells (%) [1, 9]: 66.67% and 35.29%
Population Normal (%) [1, 9]: 100%
Population Pyknosed Nuclei (%) [1, 9]: 8.08% and 5.41%
Population Tubulin-Different-Phenotype (%) [1, 9]: 43.48% and 85.14%
Total Cell Count [1, 9]: 297 and 314
Population Apoptotic (%) [2, 4]: 14.71% and 13.93%
Population Hoechst High Intensity Objects (%) [2, 4]: 0%
Population Membrane Permeable-Phenotype (%) [2, 4]: 2.97% and 0%
Population Mitochondria Different-Phenotype (%) [2, 4]: 27.72% and 21.05%
Population Mitotic Cells (%) [2, 4]: 85.29% and 86.07%
Population Normal (%) [2, 4]: 100%
Population Pyknosed Nuclei (%) [2, 4]: 32.08% and 85.31%
Total Cell Count [2, 4]: 424 and 143
Population Apoptotic (%) [2, 5]: 28.57% and 37.07%
Population Fragmented Nuclei (%) [2, 5]: 3.59% and 6.21%
Population Hoechst High Intensity Objects (%) [2, 5]: 0.65% and 0%
Population Membrane Permeable-Phenotype (%) [2, 5]: 0.65% and 0%
Population Mitochondria Different-Phenotype (%) [2, 5]: 22.58% and 0%
Population Mitotic Cells (%) [2, 5]: 71.43% and 62.93%
Population Normal (%) [2, 5]: 99.35% and 100%
Population Pyknosed Nuclei (%) [2, 5]: 45.75% and 80%
Population Tubulin-Different-Phenotype (%) [2, 5]: 30.97% and 70%
Total Cell Count [2, 5]: 308 and 145
Population Apoptotic (%) [2, 6]: 14.29% and 19.69%
Population Healthy Nuclei (%) [2, 6]: 68.64% and 31.44%
Population Hoechst High Intensity Objects (%) [2, 6]: 0% and 1.52%
Population Membrane Permeable-Phenotype (%) [2, 6]: 1.78% and 1.64%
Population Mitochondria Different-Phenotype (%) [2, 6]: 11.17% and 11.48%
Population Mitotic Cells (%) [2, 6]: 85.71% and 80.31%
Population Normal (%) [2, 6]: 100% and 98.48%
Population Tubulin-Different-Phenotype (%) [2, 6]: 15.48% and 9.84%
Total Cell Count [2, 6]: 574 and 197
Population Apoptotic (%) [2, 7]: 47.22% and 65.45%
Population Fragmented Nuclei (%) [2, 7]: 1.9% and 4%
Population Hoechst High Intensity Objects (%) [2, 7]: 0%
Population Membrane Permeable-Phenotype (%) [2, 7]: 1.58% and 2.94%
Population Mitochondria Different-Phenotype (%) [2, 7]: 28.85% and 52.94%
Population Mitotic Cells (%) [2, 7]: 52.78% and 34.55%
Population Normal (%) [2, 7]: 100%
Population Pyknosed Nuclei (%) [2, 7]: 29.35% and 73.33%
Population Tubulin-Different-Phenotype (%) [2, 7]: 57.71% and 41.18%
Total Cell Count [2, 7]: 368 and 150
Population Fragmented Nuclei (%) [2, 8]: 9.11% and 4.39%
Population Healthy Nuclei (%) [2, 8]: 81.42% and 58.77%
Population Hoechst High Intensity Objects (%) [2, 8]: 0.09% and 1.3%
Population Membrane Permeable-Phenotype (%) [2, 8]: 9.75% and 2.24%
Population Mitochondria Different-Phenotype (%) [2, 8]: 13.07% and 33.58%
Population Mitotic Cells (%) [2, 8]: 98.1% and 79.76%
Population Normal (%) [2, 8]: 99.91% and 98.7%
Population Apoptotic (%) [2, 9]: 35.58% and 37.33%
Population Fragmented Nuclei (%) [2, 9]: 1.61% and 2.67%
Population Healthy Nuclei (%) [2, 9]: 79.82% and 47.33%
Population Hoechst High Intensity Objects (%) [2, 9]: 0%
Population Membrane Permeable-Phenotype (%) [2, 9]: 2.91% and 2.82%
Population Mitochondria Different-Phenotype (%) [2, 9]: 76.06% and 67.61%
Population Mitotic Cells (%) [2, 9]: 64.42% and 62.67%
Population Normal (%) [2, 9]: 100%
Population Pyknosed Nuclei (%) [2, 9]: 18.57% and 50%
Population Apoptotic (%) [3, 4]: 28.26% and 30.43%
Population Fragmented Nuclei (%) [3, 4]: 2.06% and 3.41%
Population Healthy Nuclei (%) [3, 4]: 87.39% and 83.52%
Population Hoechst High Intensity Objects (%) [3, 4]: 0%
Population Membrane Permeable-Phenotype (%) [3, 4]: 0.52% and 6.8%
Population Mitochondria Different-Phenotype (%) [3, 4]: 0% and 12.24%
Population Mitotic Cells (%) [3, 4]: 71.74% and 69.57%
Population Normal (%) [3, 4]: 100%
Population Pyknosed Nuclei (%) [3, 4]: 10.55% and 13.07%
Population Tubulin-Different-Phenotype (%) [3, 4]: 2.1% and 0.68%
Total Cell Count [3, 4]: 436 and 176
Population Apoptotic (%) [3, 5]: 55.32% and 60.53%
Population Fragmented Nuclei (%) [3, 5]: 3.8% and 4.6%
Population Healthy Nuclei (%) [3, 5]: 81.33% and 73.56%
Population Hoechst High Intensity Objects (%) [3, 5]: 0%
Population Membrane Permeable-Phenotype (%) [3, 5]: 17.12% and 38.28%
Population Mitotic Cells (%) [3, 5]: 44.68% and 39.47%
Population Normal (%) [3, 5]: 100%
Population Pyknosed Nuclei (%) [3, 5]: 14.87% and 21.84%
Population Tubulin-Different-Phenotype (%) [3, 5]: 58.37% and 42.19%
Total Cell Count [3, 5]: 316 and 174
Population Apoptotic (%) [3, 6]: 51.56% and 40%
Population Fragmented Nuclei (%) [3, 6]: 1.88% and 1.95%
Population Healthy Nuclei (%) [3, 6]: 87.2% and 85.85%
Population Hoechst High Intensity Objects (%) [3, 6]: 0.17% and 0%
Population Membrane Permeable-Phenotype (%) [3, 6]: 1.76% and 3.98%
Population Mitotic Cells (%) [3, 6]: 48.44% and 60%
Population Normal (%) [3, 6]: 99.83% and 100%
Population Pyknosed Nuclei (%) [3, 6]: 10.92% and 12.2%
Population Tubulin-Different-Phenotype (%) [3, 6]: 1.96% and 2.27%
Total Cell Count [3, 6]: 587 and 205
Population Apoptotic (%) [3, 7]: 70.87% and 69.84%
Population Fragmented Nuclei (%) [3, 7]: 5.07% and 6.21%
Population Healthy Nuclei (%) [3, 7]: 65.92% and 58.19%
Population Hoechst High Intensity Objects (%) [3, 7]: 0.28% and 0%
Population Membrane Permeable-Phenotype (%) [3, 7]: 18.8% and 30.1%
Population Mitotic Cells (%) [3, 7]: 29.13% and 30.16%
Population Normal (%) [3, 7]: 99.72% and 100%
Population Pyknosed Nuclei (%) [3, 7]: 29.01% and 35.59%
Population Tubulin-Different-Phenotype (%) [3, 7]: 47.86% and 58.25%
Total Cell Count [3, 7]: 356 and 177
Population Apoptotic (%) [3, 8]: 54.74% and 41.51%
Population Fragmented Nuclei (%) [3, 8]: 2.6% and 1.21%
Population Healthy Nuclei (%) [3, 8]: 87.9% and 82.73%
Population Hoechst High Intensity Objects (%) [3, 8]: 0%
Population Membrane Permeable-Phenotype (%) [3, 8]: 1.02% and 2.56%
Population Mitochondria Different-Phenotype (%) [3, 8]: 0% and 5.13%
Population Mitotic Cells (%) [3, 8]: 45.26% and 58.49%
Population Normal (%) [3, 8]: 100%
Population Pyknosed Nuclei (%) [3, 8]: 9.5% and 16.06%
Population Tubulin-Different-Phenotype (%) [3, 8]: 0.57% and 2.56%
Population Apoptotic (%) [3, 9]: 82.42% and 88.41%
Population Fragmented Nuclei (%) [3, 9]: 3.22% and 2.72%
Population Healthy Nuclei (%) [3, 9]: 72.39% and 59.78%
Population Hoechst High Intensity Objects (%) [3, 9]: 0%
Population Mitochondria Different-Phenotype (%) [3, 9]: 14.07% and 38.18%
Population Mitotic Cells (%) [3, 9]: 17.58% and 11.59%
Population Normal (%) [3, 9]: 100%
Population Pyknosed Nuclei (%) [3, 9]: 24.4% and 37.5%
Population Tubulin-Different-Phenotype (%) [3, 9]: 61.85% and 69.09%
Total Cell Count [3, 9]: 373 and 184

Reference: ChEMBL document CHEMBL5724801, “EUbOPEN Chemogenomics Library - Multiplex” (2024)
